As usually defined, the IC50 is the concentration needed to halve the response being measured.

Active and inactive are the calls of the source. No cut-off for these calls is given here.

These results are taken from ChEMBL document CHEMBL3994580, “A novel class of α-glucosidase and HMG-CoA reductase inhibitors from Ganoderma leucocontextum and the anti-diabetic properties of ganomycin I in KK-Ay mice” (Eur J Med Chem, 2017).

Data set [1] is described as follows: Inhibition of baker's yeast alpha-glucosidase using p-nitrophenyl alpha-D-glucopyranoside as substrate preincubated for 10 mins followed by substrate addition measured for 15 mins. More on the design: species or system Saccharomyces cerevisiae. A digest of the protocol:
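Baker's yeast α-glucosidase with pNPG, read at 405 nm. Control contained phosphate buffer in place of compound, and blank contained buffer in place of enzyme.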

Data set [2] has as its target T1, 3-hydroxy-3-methylglutaryl-coenzyme A reductase (Sus scrofa, UniProt Q1W675).
T1 sequence (Q1W675 whole entry): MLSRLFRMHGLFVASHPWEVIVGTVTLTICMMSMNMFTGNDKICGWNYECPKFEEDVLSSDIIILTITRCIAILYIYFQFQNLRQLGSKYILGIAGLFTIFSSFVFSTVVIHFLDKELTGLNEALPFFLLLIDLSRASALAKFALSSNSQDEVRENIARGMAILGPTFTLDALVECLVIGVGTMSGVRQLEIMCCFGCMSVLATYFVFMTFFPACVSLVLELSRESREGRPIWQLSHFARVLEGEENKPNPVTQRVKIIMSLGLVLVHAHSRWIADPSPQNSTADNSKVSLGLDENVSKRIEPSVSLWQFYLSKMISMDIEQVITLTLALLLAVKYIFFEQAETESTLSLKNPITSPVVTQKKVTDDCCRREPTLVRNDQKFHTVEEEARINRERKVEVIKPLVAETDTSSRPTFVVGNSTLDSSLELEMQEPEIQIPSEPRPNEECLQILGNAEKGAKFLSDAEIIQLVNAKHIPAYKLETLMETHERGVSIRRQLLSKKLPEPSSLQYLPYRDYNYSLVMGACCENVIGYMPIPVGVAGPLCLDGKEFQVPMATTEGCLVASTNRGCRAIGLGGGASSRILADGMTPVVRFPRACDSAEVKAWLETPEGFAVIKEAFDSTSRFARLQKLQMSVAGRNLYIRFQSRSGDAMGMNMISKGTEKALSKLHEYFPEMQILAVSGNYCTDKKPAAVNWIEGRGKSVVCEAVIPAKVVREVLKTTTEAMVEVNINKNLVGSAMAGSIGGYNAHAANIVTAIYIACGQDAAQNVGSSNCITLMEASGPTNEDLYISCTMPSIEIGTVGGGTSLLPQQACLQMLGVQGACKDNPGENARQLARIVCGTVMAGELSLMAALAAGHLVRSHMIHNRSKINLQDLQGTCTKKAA
Nature of the data set: (§1) Inhibition of HMG-CoA reductase in pig liver microsomes using HMG-CoA as substrate preincubated for 5 mins followed by NADPH addition measured after 15 mins by colorimetric method. The method in brief: (§2)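 HMG-CoA reductase activity followed by absorbance at 340 nm. Blank had potassium phosphate buffer instead of enzyme, and control had buffer instead of compound. Percent inhibition calculated from blank-corrected OD.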
In general terms: Microsomes from liver hold many membrane-bound enzymes, among them those of drug oxidation.

Data set [3] is described as follows: Inhibition of alpha-glucosidase in rat small intestinal mucosa assessed as reduction in glucose production using p-nitrophenyl alpha-D-glucopyranoside as substrate measured after 40 mins by glucose oxidase assay. A digest of the protocol:
(§3)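 Rat small intestinal mucosa enzyme. Compound in DMSO mixed with substrate (maltose, sucrose or pNPG) and enzyme in 0.1 M phosphate buffer pH 6.9, incubated 40 min. Glucose released measured by glucose oxidase kit at 550 nm. Blank lacked enzyme, control lacked compound. Percent inhibition calculated from blank-corrected OD.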

Data set [4] relates to Saccharomyces cerevisiae. Briefly: Non-competitive inhibition of baker's yeast alpha-glucosidase using varying levels of p-nitrophenyl alpha-D-glucopyranoside as substrate preincubated for 10 mins followed by substrate addition measured for 15 mins by Lineweaver-Burk plot analysis. The method in brief:
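Kinetics with inhibitor at 0.3 to 1 μM against α-glucosidase. pNPG at 2, 4, 6 and 8 μM. Initial velocities measured with and without inhibitor, and inhibition type assigned from Michaelis-Menten and Lineweaver-Burk plots.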

Data set [5] deals with Sucrase-isomaltase, intestinal (Rattus norvegicus, UniProt P23739). Briefly: Inhibition of sucrase in rat small intestinal mucosa assessed as reduction in glucose production using sucrose as substrate measured after 40 mins by glucose oxidase assay. A digest of the protocol: as §3
Data set [6] in a line: Inhibition of maltase in rat small intestinal mucosa assessed as reduction in glucose production using maltose as substrate measured after 40 mins by glucose oxidase assay. The method in brief:
as §3

Data set [7] deals with T2, 3-hydroxy-3-methylglutaryl-coenzyme A reductase (Sus scrofa) (UniProt Q1W675).
T2 sequence (whole entry): T1 sequence (Q1W675 whole entry)
The data set is described as §1. The method in brief: as §2

For data set [8], the system named is Mus musculus. Nature of the data set: Hypoglycemic activity in KK-Ay diabetic mouse model assessed as increase in liver hepatic glycogen level at 10 mg/kg/day administered via oral gavage once daily for 4 weeks. The format is functional, organism-based.
Data set [9] has as its system Mus musculus. Nature of the data set: Decrease in lipid droplet accumulation in liver in KK-Ay diabetic mouse model at 10 mg/kg/day administered via oral gavage once daily for 21 days by haematoxylin and eosin staining based microscopic or morphometric method. The format is functional, organism-based. A digest of the protocol:
(§4)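 At study end, liver and abdominal white adipose tissue were fixed in 10% formaldehyde PBS (pH 7.4), paraffin-embedded, sectioned and stained with haematoxylin/eosin. Sections were assessed by microscopy or morphometry at 20×.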

Data set [10] concerns Mus musculus. Nature of the data set: Hypolipidemic activity in KK-Ay diabetic mouse model assessed as reduction in serum total cholesterol level at 10 mg/kg/day administered via oral gavage once daily for 21 days. Format: functional, organism-based. The method in brief:
(§5)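 Male KK-Ay mice (8 weeks old) on high-fat diet with water ad libitum, dosed by gavage once daily for 21 days (1 or 5 mg/kg test; rosiglitazone 10 mg/kg); female C57BL/6J mice as normal controls. Blood collected at study end. Serum lipids, insulin and glucose measured per cited method. ISI calculated from fasting blood glucose and fasting insulin. Mean ± SEM, n = 7-8.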

Data set [11] deals with Mus musculus. Nature of the data set: Hypolipidemic activity in KK-Ay diabetic mouse model assessed as reduction in serum triglyceride level at 10 mg/kg/day administered via oral gavage once daily for 21 days. Format: functional, organism-based. The method in brief:
as §5

Data set [12] has as its system Mus musculus. Briefly: Toxicity in KK-Ay diabetic mouse model assessed as changes in body weight at 10 mg/kg/day administered via oral gavage once daily for 21 days measured every 3 days during compound dosing. The format is organism-based. The note with it: in vivo. A digest of the protocol:
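In high-fat-fed KK-Ay mice gavaged once daily for 21 days, individual body weight and cage food consumption were recorded every 3 days. Mean ± SEM, n = 8.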

For data set [13], the system named is Mus musculus. Nature of the data set: Hypolipidemic activity in KK-Ay diabetic mouse model assessed as reduction in serum NEFA level at 10 mg/kg/day administered via oral gavage once daily for 21 days. Format: functional, organism-based. The method in brief: as §5
The subject of data set [14] is Mus musculus. Nature of the data set: Decrease in hepatocyte hypertrophy in KK-Ay diabetic mouse model at 10 mg/kg/day administered via oral gavage once daily for 21 days by haematoxylin and eosin staining based microscopic or morphometric method. Format: functional, organism-based. The method in brief:
as §4

Data set [15] relates to Mus musculus. Briefly: Antidiabetic activity in KK-Ay diabetic mouse model assessed as reduction in HbA1C level at 10 mg/kg/day administered via oral gavage once daily for 21 days. Format: functional, organism-based.
Data set [16] deals with Mus musculus. Briefly: Antidiabetic activity in KK-Ay diabetic mouse model assessed as reduction in blood glucose level at 10 mg/kg/day administered via oral gavage once daily for 21 days measured at 30 to 60 mins post glucose challenge by oral glucose tolerance test. The format is functional, organism-based. A digest of the protocol:
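OGTT on day 21 of daily gavage dosing in KK-Ay mice. Blood glucose read at time points including 30 and 60 min, and the AUC was calculated. Mean ± SEM, n = 8.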

Data set [17] concerns Mus musculus. Nature of the data set: Antidiabetic activity in KK-Ay diabetic mouse model assessed as reduction in serum insulin level at 10 mg/kg/day administered via oral gavage once daily for 21 days. The format is functional, organism-based. A digest of the protocol: as §5
Data set [18] deals with Mus musculus. Briefly: Antidiabetic activity in KK-Ay diabetic mouse model assessed as reduction in blood glucose level at 10 mg/kg/day administered via oral gavage once daily measured on day 19 at 30 to 60 mins post insulin challenge by insulin tolerance test. Format: functional, organism-based. A digest of the protocol:
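ITT on day 19 of treatment: after 4 h fasting, insulin 0.6 U·kg-1 given intraperitoneally. Glycaemia was sampled from the tail tip before and at set times after injection, and the AUC was computed. Mean ± SEM, n = 8.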

In data set [19] the test system is Mus musculus. Nature of the data set: Antidiabetic activity in KK-Ay diabetic mouse model assessed as increase in insulin sensitivity index at 10 mg/kg/day administered via oral gavage once daily for 21 days. Format: functional, organism-based. A digest of the protocol: as §5
Data set [20] relates to Mus musculus. Briefly: Antidiabetic activity in KK-Ay diabetic mouse model assessed as reduction in blood glucose level after 4 hrs fasting at 10 mg/kg/day administered via oral gavage once daily measured on day 3 post dose. Format: functional, organism-based. The method in brief:
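KK-Ay mice on high-fat diet, gavaged once daily (1 or 5 mg/kg; rosiglitazone 10 mg/kg). Blood glucose monitored sequentially after 4 h fasting. Mean ± SEM, n = 8, compared with the KK-Ay model group.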

The test system of data set [21] is Mus musculus. Briefly: Decrease in size of adipocytes in abdominal white adipose tissue in KK-Ay diabetic mouse model at 10 mg/kg/day administered via oral gavage once daily for 21 days by haematoxylin and eosin staining based microscopic or morphometric method. The format is functional, organism-based. A digest of the protocol: as §4
Data set [22] concerns Mus musculus. Briefly: Antidiabetic activity in KK-Ay diabetic mouse model assessed as reduction in free diet blood glucose level at 10 mg/kg/day administered via oral gavage once daily measured on day 3 post dose. The format is functional, organism-based. A digest of the protocol: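 Non-fasted (free diet) blood glucose was tracked serially in high-fat-fed KK-Ay mice given daily gavage doses (1 or 5 mg/kg; rosiglitazone 10 mg/kg). Mean ± SEM, n = 8.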

For data set [23], the system named is Mus musculus. Nature of the data set: Effect on serum AST level in KK-Ay diabetic mouse model at 10 mg/kg/day administered via oral gavage once daily for 21 days. The format is functional, organism-based. A digest of the protocol: as §5

Sucrase-isomaltase, intestinal, sequence (P23739 1-1013 limits assumed): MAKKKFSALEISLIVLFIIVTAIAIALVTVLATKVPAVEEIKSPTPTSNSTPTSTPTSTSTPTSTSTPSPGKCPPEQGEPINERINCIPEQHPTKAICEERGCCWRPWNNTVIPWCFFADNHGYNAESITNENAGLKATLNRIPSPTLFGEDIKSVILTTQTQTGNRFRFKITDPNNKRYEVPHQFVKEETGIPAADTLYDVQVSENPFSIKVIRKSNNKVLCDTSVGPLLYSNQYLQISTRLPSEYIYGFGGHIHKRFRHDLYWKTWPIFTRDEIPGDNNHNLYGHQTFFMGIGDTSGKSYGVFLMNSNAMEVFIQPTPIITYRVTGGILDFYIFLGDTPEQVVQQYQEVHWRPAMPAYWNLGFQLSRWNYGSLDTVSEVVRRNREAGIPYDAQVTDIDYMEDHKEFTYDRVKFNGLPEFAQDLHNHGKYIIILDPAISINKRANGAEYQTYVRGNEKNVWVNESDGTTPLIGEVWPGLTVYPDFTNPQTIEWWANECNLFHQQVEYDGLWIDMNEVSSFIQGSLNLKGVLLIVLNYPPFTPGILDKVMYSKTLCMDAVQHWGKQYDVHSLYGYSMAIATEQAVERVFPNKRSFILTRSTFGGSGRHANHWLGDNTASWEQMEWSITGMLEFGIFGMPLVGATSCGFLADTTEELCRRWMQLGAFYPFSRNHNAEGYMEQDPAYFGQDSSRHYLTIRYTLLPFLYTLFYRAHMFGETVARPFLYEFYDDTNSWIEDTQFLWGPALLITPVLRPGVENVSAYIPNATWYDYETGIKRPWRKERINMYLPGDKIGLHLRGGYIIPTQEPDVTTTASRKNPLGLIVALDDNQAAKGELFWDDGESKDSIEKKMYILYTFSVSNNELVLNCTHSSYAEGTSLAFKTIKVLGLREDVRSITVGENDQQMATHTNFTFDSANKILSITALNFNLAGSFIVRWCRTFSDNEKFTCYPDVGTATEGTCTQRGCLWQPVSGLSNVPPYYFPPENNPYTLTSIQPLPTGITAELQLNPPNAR
Sucrase-isomaltase, intestinal, sequence (P23739 1014-1841 limits assumed): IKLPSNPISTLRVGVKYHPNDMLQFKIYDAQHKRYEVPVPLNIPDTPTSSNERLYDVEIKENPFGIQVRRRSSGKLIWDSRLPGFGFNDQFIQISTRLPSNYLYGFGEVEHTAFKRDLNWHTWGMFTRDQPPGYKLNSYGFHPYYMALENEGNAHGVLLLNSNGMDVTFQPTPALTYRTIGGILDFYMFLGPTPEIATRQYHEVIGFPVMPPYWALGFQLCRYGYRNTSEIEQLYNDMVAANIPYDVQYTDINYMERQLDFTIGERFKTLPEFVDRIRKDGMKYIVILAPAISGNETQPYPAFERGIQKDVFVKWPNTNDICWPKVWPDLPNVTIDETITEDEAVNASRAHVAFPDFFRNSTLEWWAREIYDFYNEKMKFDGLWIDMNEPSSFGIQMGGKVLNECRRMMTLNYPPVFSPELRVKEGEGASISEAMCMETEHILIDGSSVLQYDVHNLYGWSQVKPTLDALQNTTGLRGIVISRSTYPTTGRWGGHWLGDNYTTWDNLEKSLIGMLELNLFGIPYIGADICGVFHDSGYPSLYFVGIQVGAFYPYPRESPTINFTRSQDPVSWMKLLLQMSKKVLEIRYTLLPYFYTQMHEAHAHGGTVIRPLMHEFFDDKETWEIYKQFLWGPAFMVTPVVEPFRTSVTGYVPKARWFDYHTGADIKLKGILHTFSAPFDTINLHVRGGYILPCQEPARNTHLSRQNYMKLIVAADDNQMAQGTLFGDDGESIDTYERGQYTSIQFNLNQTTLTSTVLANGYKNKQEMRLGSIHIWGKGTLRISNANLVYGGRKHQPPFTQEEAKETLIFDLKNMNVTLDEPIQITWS

For `C/C(C=O)=C\CC/C(C)=C/CCC1=C[C@H](c2cc(O)ccc2O)OC1=O`, the IC50 is 12.7 µM in data set [1]; greater than 100 µM in [2]; 15.8 µM in data set [3]; greater than 100 µM in data set [5]; 80.1 µM in data set [6]. Besides, the inhibition result in [4] is “Active”.
As to `COC1(c2cc(O)ccc2O)C=C(CC/C=C(\C)CC/C=C(\C)C=O)C(=O)O1` (stereo unspecified), the IC50 is 10.2 µM in data set [1]; 56.9 µM in data set [2]; 15.8 µM in data set [3]; greater than 100 µM in data set [5]; 23.8 µM in data set [6]. Also, the inhibition result in [7] was “Dose-dependent effect”. Besides, in [4], the inhibition result is “Active”.
As for `C/C1=C/CC/C(=C/Cc2cc(O)ccc2O)C(=O)OC(C)(C)[C@H](O)CC1`, the IC50 is 6.3 µM in data set [1]; greater than 100 µM in data set [2]; 3.6 µM in data set [3]; greater than 100 µM in data set [5]; 45.8 µM in data set [6]. In data set [4], the inhibition result was “Active”.
In the case of `CC(C)=CCC/C(C)=C/CC/C(=C/Cc1cc(O)ccc1O)C(=O)O` [GANOMYCIN B], the IC50 in [1] amounted to 1.6 µM; in data set [2], 29.3 µM; in [3] it was 5.9 µM; in [5] it was 35.5 µM; in data set [6], 17.8 µM. The inhibition result in data set [7] was “Dose-dependent effect”. In data set [4], the inhibition entry was “Active”.
With `CC(C)=CCC/C(C)=C/CC/C(=C/C(=O)c1cc(O)ccc1O)C(=O)O`, the IC50 is 3.2 µM in data set [1]; 45.2 µM in [2]; 6.4 µM in [3]; greater than 100 µM in [5]; 18.1 µM in data set [6]. Further, in data set [7], the inhibition result is “Dose-dependent effect”. The inhibition entry in data set [4] was “Active”.
`CN(CCOc1ccc(CC2SC(=O)NC2=O)cc1)c1ccccn1` (stereo unspecified) [ROSIGLITAZONE]: the outcome in [8], in data set [9], in [14] and in data set [23] was inactive. Moreover, the result in data set [10], in data set [11], in [13], in data set [15], in [16] and in [17] was Active. For the same compound, the result in data set [18], in [19], in [20], in [21] and in data set [22] was Active. Moreover, in data set [12], the Activity entry is “Toxic”.
On to `CC(C)=CCC/C(C)=C/CC/C(=C\Cc1cc(O)ccc1O)C(=O)O`, for which the IC50 in data set [1], in data set [2], in data set [3], in [5] and in [6] was greater than 100 µM throughout.
On to `C[C@H]1O[C@H](O[C@H]2[C@H](O)[C@@H](O)[C@@H](O[C@H]3[C@H](O)[C@@H](O)C(O)O[C@@H]3CO)O[C@@H]2CO)[C@H](O)[C@@H](O)[C@@H]1N[C@H]1C=C(CO)[C@@H](O)[C@H](O)[C@H]1O` (stereo partly specified) [ACARBOSE], for which, in data set [1], half-maximal inhibition (IC50) required 273 µM.
For `CC(C)=CCC/C(C)=C/CCC(CC(=O)c1cc(O)ccc1O)C(=O)O` (stereo unspecified) [FORNICIN C], the IC50 in data set [1] is 32.1 µM; in [2], greater than 100 µM; in data set [3], 61.2 µM; in data set [5] it was greater than 100 µM; in data set [6], 46.2 µM. Further, in [4], the inhibition result is “Active”.
